# Screening data (PubChem)
# In the library only some 3.5% were active in any assay of this set; here they are far more common.
# MrgX1 antag = antagonists of human MrgX1 receptor; Q96LB2; 310,000 compounds, 1.3% hits; AID 588676; MRGX1-HEK293 calcium flux, Fluo-4, BAM8-22 antagonism; hits give low values; B-score at 10 µM;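 active = calcium-response B-score plate-corrected more than 3 library SD below zero, starting fluorescence within 5 deviations, no agonist response on first addition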;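 also: peak minus trough fluorescence over baseline after final BAM8-22 challenge near maximal dose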
# Target sequence (Q96LB2 whole entry, looked up): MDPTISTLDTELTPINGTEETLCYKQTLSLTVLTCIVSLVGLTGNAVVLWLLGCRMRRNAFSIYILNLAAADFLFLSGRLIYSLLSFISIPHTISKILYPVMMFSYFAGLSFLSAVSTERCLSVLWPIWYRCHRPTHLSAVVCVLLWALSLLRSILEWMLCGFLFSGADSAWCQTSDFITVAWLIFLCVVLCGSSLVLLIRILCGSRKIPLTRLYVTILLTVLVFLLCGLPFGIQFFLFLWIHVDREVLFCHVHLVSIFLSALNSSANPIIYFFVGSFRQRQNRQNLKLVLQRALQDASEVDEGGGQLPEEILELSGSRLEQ
# MrgX1 PAM = allosterically activates human MrgX1 receptor signaling | Q96LB2 | MrgX1-HEK293, Fluo-4 calcium flux, FDSS; hits give high values | B-score at 10 µM | 310,000 compounds, 0.63% hits;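 active = plate-corrected calcium response at least 3 library SD above typical, normal starting fluorescence, not activating the receptor alone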;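 also: compound read alongside a low EC10 to EC30 dose of BAM8-22 agonist; peak minus trough fluorescence over baseline measured at the second addition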
# MrgX1 agonist = human MrgX1 receptor agonism, primary screen; AID 588627; B-score at 10 µM; Q96LB2; MrgX1-HEK293 cells, Fluo-4 calcium fluorescence, agonist mode; hits give high values; 310,000 compounds, 0.44% hits;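 active = calcium response B-score plate-corrected fluorescence ratio at least 3 library SD, with starting fluorescence B-score inside 5 SD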
#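 System – MrgX1-expressing HEK293 cells · Incubation – cells plated overnight, dye loaded 0.5 h 37 °C, 0.5 h room temperature · Technique – kinetic Fluo-4 NW fluorescence of intracellular calcium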
# RGS4 block = inhibitors of human RGS4. P49798. B-score at 10 µM. AID 463165. 310,000 compounds, 0.45% hits. HEK293 M3R/RGS4 inducible, Fluo-4 calcium flux; hits give high values; triggered by carbachol at its EC20;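 active = B-score, a plate-corrected calcium signal, over three deviations above library mean, with baseline fluorescence within five deviations of library mean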;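 also: RGS4 expression induced by doxycycline in cells with stable M3 receptor; B-score is computed from the integrated fluorescence ratio over baseline after carbachol; higher B-score means a larger calcium signal and so more RGS4 inhibition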
# RGS4 pot = RGS4 potentiation or activation | HEK293 M3R/inducible RGS4, carbachol calcium flux Fluo4; hits give low values | B-score at 10 µM | 310,000 compounds, 0.92% hits;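 active = B-score of the integrated calcium signal more than 4 SD below the library mean, with starting fluorescence not abnormally high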;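 also: negative B-score means reduced calcium response which marks RGS4 activation or potentiation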
#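 Reagent: ECmax carbachol challenge; Test system: M3R-expressing HEK293 line, RGS4 induced by doxycycline; Schedule: overnight RGS4 induction, 30 min dye load 37 °C, 20 min compound RT; Detection: calcium dye Fluo4 fluorescence; Read-out: Agonist-evoked peak-minus-minimum fluorescence over baseline, integrated ratio, B score.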
# RGS4 inh valid = validation of RGS4 inhibitors | AID 492999 | HEK293 M3R/RGS4, carbachol calcium Fluo-4 fluorescence; carbachol added at its EC20; 0 = buffer wells, 100 = carbachol control | shares compounds with RGS4 block | calcium response, % at 10 µM | 1,700 compounds, 65% hits;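 active = duplicate-averaged calcium response above the buffer-only control mean plus 5 SD of those controls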;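 also: integrated fluorescence ratio F max minus min over baseline F0; higher response in RGS4-induced cells means RGS4 inhibition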
# M3R Ca ctr = counter-screen for RGS4 inhibitors: effect in non-induced cells. shares compounds with RGS4 block. HEK293 M3R non-induced, carbachol calcium Fluo-4; submaximal (EC20) carbachol stimulus; buffer wells 0%, carbachol control wells 100%. activity (percent), % at 10 µM. 1,900 compounds, 20% hits. AID 493000; call rule not given here;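 also: RGS4 induction absent so cells express M3R without RGS4; higher means more calcium signal and flags a non-specific hit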
# RGS4 inh ctr2 = signal in non-induced cells without carbachol, RGS4 inhibitor counter-screen. HEK293 M3R/RGS4 non-induced, Fluo-4 calcium, no carbachol; normalised: buffer wells 0%, carbachol wells 100%. shares compounds with RGS4 block. AID 493001. calcium response (agonist-mode artifact), % at 10 µM. 1,900 compounds, 22% hits;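 active = duplicate-averaged calcium rise in uninduced cells above buffer wells' mean plus 5 SD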
# * hit, by the source's call; i = inactive; . = not tested or not shown.
SMILES,MrgX1 antag,MrgX1 PAM,MrgX1 agonist,RGS4 block,RGS4 pot,RGS4 inh valid,M3R Ca ctr,RGS4 inh ctr2
C/C(=N\N=C(/N)SC1CC(=O)N(c2cccc(Cl)c2)C1=O)c1cccs1 (stereo not given),i,i,i,i,i,.,i,i
COc1ccc(NC(=O)CC2C(=O)NCCN2C(=O)Nc2ccc(C(F)(F)F)cc2)cc1 (stereo not given),i,i,i,8.84*,i,20.5%*,29.0%*,i
Oc1ccc(C[C@@H]2CNCCN2CCC23CC4CC(CC(C4)C2)C3)cc1,i,i,i,i,i,.,i,16.0%*
COc1ccc(C2C(C#N)=C(N)Oc3cc(O)ccc32)cc1C (stereo not given),i,i,i,i,i,.,31.0%*,21.0%*
CCOc1ccccc1CNC(=O)CCNS(=O)(=O)c1ccc2[nH]c(=O)oc2c1,i,i,i,i,i,.,.,.
CCOc1ccc(C(=O)CC(Sc2ccc(C)cc2)C(=O)O)cc1 (stereo not given),i,i,i,i,i,i,i,i
O=C1c2ccccc2CN1CCSC(=S)N1CCOCC1,i,i,i,6.49*,i,i,i,i
O=C1NN(c2ccc(F)c(Cl)c2)C(=O)/C1=C\c1cccc(OC(=O)c2cccs2)c1,i,i,26.9*,17.5*,i,58.0%*,i,14.0%*
CCN(CC)c1ccc(NC(=O)c2ccc(=O)[nH]c2)cc1S(=O)(=O)Nc1ccccc1OC,i,i,i,i,i,.,.,.
CNC[C@H](O)c1ccc(O)c(O)c1,i,i,38.7*,4.91*,i,31.5%*,57.0%*,i
COc1ccc(C2=NN(CN3C(=O)C(=O)c4ccccc43)C(c3ccc(Br)cc3)C2)cc1 (stereo not given),i,i,i,11.3*,i,38.5%*,42.5%*,i
CCOC(=O)C[C@H]1c2ccccc2S(=O)(=O)N1c1cccc(OC)c1,i,i,i,i,i,.,.,.
Cc1ccc(Cn2cccc2/C=C2/C(=N)N3C=CSC3=NC2=O)cc1,i,i,i,i,i,i,i,i
CCC1(C)Cc2ccccc2-c2nc(NCCO)[nH]c(=O)c21 (stereo not given),i,i,i,7.96*,i,20.5%*,i,i
c1ccc(CCCN2CCOCC2)cc1,i,i,i,i,i,.,.,.
CCOCCCNC(=O)CN1C(=O)CSc2ccc(S(=O)(=O)N3CCOCC3)cc21,i,i,i,i,i,i,i,i
Cc1ccccc1CN1CCN(S(=O)(=O)c2ccc(F)cc2)CC1,i,i,i,i,i,.,.,.
O=c1c2c([N+](=O)[O-])cc([N+](=O)[O-])cc2sn1-c1ccc(Br)cc1,i,i,i,.,.,.,.,.
Cc1ccc(C(=O)C2C(c3ccc(-c4ccccc4[N+](=O)[O-])o3)NC(=O)NC2(O)C(F)(F)F)cc1 (stereo not given),i,i,i,i,i,.,i,i
CC(C)C(c1nnnn1C1CCCCC1)N1CCCc2ccccc21 (stereo not given),i,i,i,i,i,.,.,.
CN(C)C(=O)COc1ccc(C(=O)/C=C/c2cccnc2)cc1,i,6.85*,i,5.59*,i,17.0%*,i,i
COc1ccc(C2=NN(CN3C(=O)C(=O)c4ccccc43)C(c3ccc(C)cc3)C2)cc1 (stereo not given),i,i,i,6.74*,i,18.5%*,i,i
CC(=O)CCc1oc2c([N+](=O)[O-])cccc2c1-c1ccc(C)o1,i,i,i,i,i,.,.,.
CCN(Cc1ccncc1)Cc1c(O)ccc2cc(Br)ccc12,.,.,.,4.76*,i,i,i,i
